Assay results from ChEMBL document CHEMBL1138512, “A class of 2,4-bisanilinopyrimidine Aurora A inhibitors with unusually high selectivity against Aurora B” (J Med Chem, 2009).

Legend:
Aurora kinase A = target: T1, Aurora kinase A (Homo sapiens, UniProt O14965); assay: Inhibition of N-terminal flag-tagged Aurora A expressed in Escherichia coli BL21-DE3 by ELISA
T1 sequence (O14965 whole entry): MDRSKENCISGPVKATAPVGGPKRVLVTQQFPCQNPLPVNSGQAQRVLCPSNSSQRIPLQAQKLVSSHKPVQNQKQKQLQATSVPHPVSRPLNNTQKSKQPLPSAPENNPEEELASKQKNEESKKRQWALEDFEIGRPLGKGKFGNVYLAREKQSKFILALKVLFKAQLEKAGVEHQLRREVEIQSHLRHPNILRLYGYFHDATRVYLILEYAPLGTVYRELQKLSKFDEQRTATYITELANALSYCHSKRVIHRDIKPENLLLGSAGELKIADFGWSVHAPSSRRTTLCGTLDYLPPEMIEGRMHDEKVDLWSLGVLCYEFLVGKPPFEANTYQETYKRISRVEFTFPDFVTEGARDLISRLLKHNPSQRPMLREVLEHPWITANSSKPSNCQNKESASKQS

Aurora kinase B [1] = target: T2, Aurora kinase B (Homo sapiens, UniProt Q96GD4); assay: Inhibition of Aurora B in human HT29 cells assessed as complete loss of phospho-histone H3 staining by immunofluorescence assay; format: cell-based, HT-29
How it was run: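 Immunofluorescence for phospho-S10 histone H3 in HCT116 or HT29 cells, scored visually. Value taken as the lowest inhibitor concentration giving complete loss of staining, so it lies above the IC50. Units µM.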

Aurora kinase B [2] = target: T2, Aurora kinase B; assay: Inhibition of N-terminal flag-tagged Aurora B expressed in Escherichia coli BL21-DE3 by ELISA
HCT-116 = assay: Antiproliferative activity against human HCT116 cells after 4 days by celltiter assay; format: functional, cell-based; conditions: HCT-116, 96 h
HT-29 = assay: Antiproliferative activity against human HT-29 cells after 4 days by celltiter assay; format: functional, cell-based; conditions: HT-29, 96 h
Aurora kinase B [3] = target: T2, Aurora kinase B; assay: Inhibition of Aurora B in human HCT116 cells assessed as complete loss of phospho-histone H3 staining by immunofluorescence assay

T2 sequence (Q96GD4 whole entry): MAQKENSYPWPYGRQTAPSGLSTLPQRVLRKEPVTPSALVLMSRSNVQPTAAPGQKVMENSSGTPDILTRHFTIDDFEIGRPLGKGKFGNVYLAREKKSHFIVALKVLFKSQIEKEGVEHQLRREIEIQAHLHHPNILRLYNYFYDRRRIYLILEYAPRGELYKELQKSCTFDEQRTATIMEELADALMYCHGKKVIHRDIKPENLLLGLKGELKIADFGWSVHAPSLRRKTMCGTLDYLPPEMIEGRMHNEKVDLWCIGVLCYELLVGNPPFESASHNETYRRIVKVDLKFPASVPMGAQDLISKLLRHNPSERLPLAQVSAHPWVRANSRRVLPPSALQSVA

SMILES | IC50 (Aurora kinase A) | other results
COc1cccc(Nc2nc(Nc3ccc(O)cc3)ncc2F)c1 | 260 nM | –
Cc1ccc(NC(=O)c2ccc(Nc3nc(Nc4ccc(O)cc4)ncc3F)cc2)cc1 | 180 nM | –
O=C(O)c1ccc(Nc2ncc3c(n2)-c2ccc(Cl)cc2C(c2c(F)cccc2F)=NC3)cc1 [MLN-8054] | – | IC50 (HCT-116): 100 nM; IC50 (HT-29): 150 nM
Cc1cc(Nc2ccc(O)cc2)nc(Nc2ccc(O)cc2)n1 | > 17000 nM | –
Cc1cccc(Nc2nc(Nc3ccc(O)cc3)ncc2F)c1 | 180 nM | –
CN(C)C(=O)c1ccc(Nc2nc(Nc3ccc(O)cc3)ncc2F)cc1 | 640 nM | –
O=C(Nc1cccc(Cl)c1)c1ccc(Nc2nc(Nc3ccc(O)cc3)ncc2F)cc1 | 140 nM | –
CCCc1cnc(Nc2ccc(O)cc2)nc1Nc1ccc(O)cc1 | 11000 nM | –
COc1ccc(Nc2ncc(F)c(Nc3ccc(OC)cc3)n2)cc1 | 130 nM | –
Cc1nc(Nc2ccc(O)cc2)nc(Nc2ccc(O)cc2)c1C | > 17000 nM | –

Second part, led by results:

IC50 (Aurora kinase A) | SMILES | other results
19 nM | O=C(Nc1cccc(O)c1)c1ccc(Nc2nc(Nc3ccc(O)cc3)ncc2F)cc1 | –
20 nM | Cc1ccccc1NC(=O)c1ccc(Nc2nc(Nc3ccc(O)cc3)ncc2F)cc1 | –
54 nM | O=C(NC1CC1)c1ccc(Nc2nc(Nc3ccc(O)cc3)ncc2F)cc1 | IC50 (Aurora kinase B [1]): > 30000 nM; IC50 (Aurora kinase B [2]): 3800 nM; IC50 (HCT-116): 2000 nM; IC50 (HT-29): 27000 nM; IC50 (Aurora kinase B [3]): > 25000 nM
64 nM | O=C(Nc1ccc(Cl)cc1)c1ccc(Nc2nc(Nc3ccc(O)cc3)ncc2F)cc1 | –
59 nM | O=C(Nc1cccc(F)c1)c1ccc(Nc2nc(Nc3ccc(O)cc3)ncc2F)cc1 | –
9 nM | O=C(Nc1ccccc1F)c1ccc(Nc2nc(Nc3ccc(O)cc3)ncc2F)cc1 | –
14 nM | Oc1ccc(Nc2ncc(C(F)(F)F)c(Nc3ccc(O)cc3)n2)cc1 | –
23 nM | N#Cc1cnc(Nc2ccc(O)cc2)nc1Nc1ccc(O)cc1 | –
14 nM | O=C(Nc1ccc(Nc2nc(Nc3ccc(O)cc3)ncc2F)cc1)c1ccccc1F | –
19 nM | O=C(Nc1ccccc1)c1ccc(Nc2nc(Nc3ccc(O)cc3)ncc2F)cc1 | –
13 nM | O=C(Nc1ccc(O)cc1)c1ccc(Nc2nc(Nc3ccc(O)cc3)ncc2F)cc1 | –
36 nM | COc1cccc(NC(=O)c2ccc(Nc3nc(Nc4ccc(O)cc4)ncc3F)cc2)c1 | –
30 nM | Oc1ccc(Nc2ncc(F)c(Nc3ccc(O)cc3)n2)cc1 | –
